Measured values: ChEMBL document CHEMBL1136492, “Design and syntheses of melanocortin subtype-4 receptor agonists: evolution of the pyridazinone archetype” (Bioorg Med Chem Lett, 2003)

Experiments:
[1] = molecular target: T1, Melanocortin receptor 4 (Homo sapiens, UniProt P32245); assay: Concentration required to inhibit binding of [125I]-NDP-alpha-MSH from membranes prepared from CHO cells expressing human melanocortin subtype-4-receptor (MC4R); type: cell membranes
In short: (§1)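 Competition binding using membranes from CHO cells expressing human MC4R, with [125I]-NDP-α-MSH as radioligand. IC50 is the compound concentration that inhibits radioligand binding by 50%. Values are means of at least two separate experiments.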

[2] = molecular target: T1, Melanocortin receptor 4; assay: Percentage of cAMP accumulation at 10 uM of compound relative to alpha-MSH, at human MC4R; type: functional
In short: (§2)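 cAMP accumulation at human MC4R, measured relative to α-MSH. EC50 is the inflection point of the cAMP dose-response curve. Where no EC50 is given, the value is the accumulation at the highest concentration tested. %Max is the accumulation at 10 µM compound relative to α-MSH. Values are means of at least two separate experiments.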

[3] = molecular target: T1, Melanocortin receptor 4; assay: Effective concentration for cAMP accumulation relative to alpha-MSH at human MC4R; type: functional; in short: as §2
[4] = molecular target: T1, Melanocortin receptor 4; assay: Percentage of cAMP accumulation of compound relative to alpha-MSH, at human MC4R; type: functional; in short: as §2
[5] = molecular target: T1, Melanocortin receptor 4; assay: Concentration required to inhibit binding of [125I]NDP-alpha-MSH from membranes prepared from CHO cells expressing human MC4R; type: cell membranes; in short: as §1
[6] = molecular target: Melanocortin receptor 5 (Homo sapiens, UniProt P33032); assay: Concentration required to inhibit binding of [125I]NDP-alpha-MSH from membranes prepared from CHO cells expressing human melanocortin subtype-5-receptor (MC5R); type: cell membranes
[7] = molecular target: Melanocortin receptor 3 (Homo sapiens, UniProt P41968); assay: Concentration required to inhibit binding of [125I]NDP-alpha-MSH from membranes prepared from CHO cells expressing human melanocortin subtype-3-receptor (MC3R); type: cell membranes
Chain of Melanocortin receptor 3 (P41968 whole entry): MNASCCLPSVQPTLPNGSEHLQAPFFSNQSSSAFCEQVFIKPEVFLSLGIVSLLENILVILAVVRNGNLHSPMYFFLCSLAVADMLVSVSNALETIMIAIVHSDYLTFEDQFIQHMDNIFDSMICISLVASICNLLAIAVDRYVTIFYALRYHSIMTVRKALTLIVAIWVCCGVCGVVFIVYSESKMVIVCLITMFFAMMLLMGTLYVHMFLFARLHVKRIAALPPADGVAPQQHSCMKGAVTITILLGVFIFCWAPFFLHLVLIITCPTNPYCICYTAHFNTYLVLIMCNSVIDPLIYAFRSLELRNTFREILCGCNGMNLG

T1 sequence (P32245 whole entry): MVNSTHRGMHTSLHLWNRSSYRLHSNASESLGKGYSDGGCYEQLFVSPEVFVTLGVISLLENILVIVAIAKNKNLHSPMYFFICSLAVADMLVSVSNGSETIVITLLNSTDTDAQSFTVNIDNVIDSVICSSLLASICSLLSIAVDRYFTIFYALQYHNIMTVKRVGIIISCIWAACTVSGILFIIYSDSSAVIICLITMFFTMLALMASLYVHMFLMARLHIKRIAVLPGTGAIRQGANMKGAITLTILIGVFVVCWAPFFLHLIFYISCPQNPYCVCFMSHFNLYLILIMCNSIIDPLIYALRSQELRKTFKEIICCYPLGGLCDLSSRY
Chain of Melanocortin receptor 5 (P33032 whole entry): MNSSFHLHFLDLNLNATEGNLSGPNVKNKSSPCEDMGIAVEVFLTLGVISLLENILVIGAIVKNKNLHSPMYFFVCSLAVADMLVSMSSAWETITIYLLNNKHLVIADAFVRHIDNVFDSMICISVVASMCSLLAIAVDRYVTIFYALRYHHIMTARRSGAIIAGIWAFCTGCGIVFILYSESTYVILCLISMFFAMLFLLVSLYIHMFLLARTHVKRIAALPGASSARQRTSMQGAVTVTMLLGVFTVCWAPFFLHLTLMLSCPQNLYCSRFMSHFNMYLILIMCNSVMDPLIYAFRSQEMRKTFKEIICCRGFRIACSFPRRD

COc1ccc(-n2nc(Sc3ccc(Cl)cc3)cc(CC[C@@H](C)NC(=O)[C@H]3CCNC[C@@H]3c3ccccc3)c2=O)cc1
IC50 [1]: 130 nM
Max [2]: 85%
EC50 [3]: 237 nM

COc1ccc(-n2nc(Sc3ccc(Cl)cc3)cc(C(C)CCNC(=O)[C@H]3CNCC[C@@H]3c3ccccc3)c2=O)cc1 (stereo partly drawn)
IC50 [1]: 3930 nM
EC50 [3]: > 5000 nM
Max [4]: 31%

COc1ccc(-n2nc(Sc3ccc(Cl)cc3)cc(CCC(=O)N[C@@H]3CCc4ccccc4NC3=O)c2=O)cc1
IC50 [1]: 144 nM
EC50 [3]: 3060 nM
Max [4]: 34%

COc1ccc(-n2nc(Sc3ccc(Cl)cc3)cc(CC[C@H](C)NC(=O)[C@H]3CNC[C@@H]3c3ccccc3)c2=O)cc1
IC50 [1]: 975 nM
EC50 [3]: 5800 nM
Max [4]: 67%

COc1ccc(-n2nc(Sc3ccc(Cl)cc3)cc(CC[C@@H](C)NC(=O)[C@H]3CNC[C@@H]3c3ccccc3)c2=O)cc1 [listing 1 of 3 here]
IC50 [1]: 190 nM
EC50 [3]: 405 nM

COc1ccc(-n2nc(Sc3ccc(Cl)cc3)cc(CC[C@H](C)NC(=O)[C@H]3CNCC[C@H]3c3ccccc3)c2=O)cc1
IC50 [1]: 9020 nM
Max [2]: 13%

COc1ccc(-n2nc(Sc3ccc(Cl)cc3)cc(CC[C@H](C)NC(=O)[C@@H]3CNCC[C@H]3c3ccccc3)c2=O)cc1
IC50 [1]: 2990 nM
Max [2]: 5%

COc1ccc(-n2nc(Sc3ccc(Cl)cc3)cc(CCC(=O)NCCOc3ccccc3)c2=O)cc1
IC50 [5]: 5600 nM
Max [2]: 15%

COc1ccc(-n2nc(Sc3ccc(Cl)cc3)cc(CCCNC(=O)[C@H]3CCNC[C@@H]3c3ccccc3)c2=O)cc1
IC50 [1]: 2750 nM
EC50 [3]: > 5000 nM
Max [4]: 28%

COc1ccc(-n2nc(Sc3ccc(Cl)cc3)cc(CCC(C)NC(=O)[C@H]3CCNC[C@@H]3c3ccccc3)c2=O)cc1 (stereo partly drawn)
IC50 [1]: 339 nM
EC50 [3]: 260 nM
Max [4]: 79%

COc1ccc(-n2nc(Sc3ccc(Cl)cc3)cc(CC[C@H](C)NC(=O)[C@@H]3CNCC[C@@H]3c3ccccc3)c2=O)cc1
Max [2]: 12%

COc1ccc(-n2nc(Sc3ccc(Cl)cc3)cc(CC[C@H](C)NC(=O)[C@H]3CNCC[C@@H]3c3ccccc3)c2=O)cc1
IC50 [1]: 1200 nM
Max [2]: 65%
EC50 [3]: 1730 nM

COc1ccc(-n2nc(Sc3ccc(Cl)cc3)cc(CCCNC(=O)[C@H]3CNC[C@@H]3c3ccccc3)c2=O)cc1
IC50 [1]: 1240 nM
EC50 [3]: 820 nM
Max [4]: 22%

COc1ccc(-n2nc(Sc3ccc(Cl)cc3)cc(CCC(C)NC(=O)[C@H]3CNCC[C@@H]3c3ccccc3)c2=O)cc1 (stereo partly drawn)
IC50 [1]: 41 nM
EC50 [3]: 227 nM
Max [4]: 82%

COc1ccc(-n2nc(Sc3ccc(Cl)cc3)cc(CCCNC(=O)[C@H]3CNCC[C@@H]3c3ccccc3)c2=O)cc1
IC50 [1]: 1970 nM
EC50 [3]: 500 nM
Max [4]: 20%

COc1ccc(-n2nc(Sc3ccc(Cl)cc3)cc(CC[C@@H](C)NC(=O)[C@@H]3CNCC[C@@H]3c3ccccc3)c2=O)cc1
Max [2]: 38%
EC50 [3]: > 5000 nM

COc1ccc(-n2nc(Sc3ccc(Cl)cc3)cc(CC(C)CNC(=O)[C@H]3CNCC[C@@H]3c3ccccc3)c2=O)cc1 (stereo partly drawn)
IC50 [1]: 2170 nM
EC50 [3]: > 5000 nM
Max [4]: 35%

COc1ccc(-n2nc(Sc3ccc(Cl)cc3)cc(CC[C@@H](C)NC(=O)[C@H]3CNC[C@@H]3c3ccccc3)c2=O)cc1 [listing 2 of 3 here]
Max [2]: 103%
Max [4]: 97%

COc1ccc(-n2nc(Sc3ccc(Cl)cc3)cc(CCC(=O)NC3CCCCNC3=O)c2=O)cc1 (stereo not drawn)
IC50 [5]: 2.27 nM
Max [2]: 0%

O=C(N[C@H](Cc1ccc(Cl)cc1)C(=O)N1CCC(Cn2cncn2)(C2CCCCC2)CC1)[C@H]1CCc2ccccc2N1
IC50 [1]: 1.2 nM
Max [4]: 97%

COc1ccc(-n2nc(Sc3ccc(Cl)cc3)cc(CC[C@@H](C)NC(=O)[C@@H]3CNCC[C@H]3c3ccccc3)c2=O)cc1
IC50 [1]: 2060 nM
Max [2]: 32%
EC50 [3]: > 5000 nM

COc1ccc(-n2nc(Sc3ccc(Cl)cc3)cc(CC[C@@H](C)NC(=O)[C@H]3CNCC[C@@H]3c3ccccc3)c2=O)cc1
IC50 [1]: 33 nM
Max [2]: 77%
EC50 [3]: 177 nM
IC50 [6]: 1410 nM
IC50 [7]: 2170 nM

COc1ccc(-n2nc(Sc3ccc(Cl)cc3)cc(CC[C@@H](C)NC(=O)[C@H]3CNC[C@@H]3c3ccccc3)c2=O)cc1 [listing 3 of 3 here]
IC50 [1]: 380 nM
EC50 [3]: 250 nM

COc1ccc(-n2nc(Sc3ccc(Cl)cc3)cc(CC[C@@H](C)NC(=O)[C@H]3CNCC[C@H]3c3ccccc3)c2=O)cc1
IC50 [1]: 2240 nM
Max [2]: 54%
EC50 [3]: 4050 nM
